Measured values published in ChEMBL document CHEMBL1135989, “Synthesis and in vitro pharmacology of substituted quinoline-2,4-dicarboxylic acids as inhibitors of vesicular glutamate transport” (J Med Chem, 2002).

Assays:
[1] = target: T1, Vesicular glutamate transporter 3 (Rattus norvegicus) (UniProt Q7TSF2); experiment: Inhibition of Vesicular glutamate transporter (VGLUT) by the ability to block the uptake of 250 uM of [3,4-3H]-L-glutamate into synaptic vesicles isolated from rat forebrain at equimolar conc. (250 uM ); assay type: functional
T1 sequence (whole entry): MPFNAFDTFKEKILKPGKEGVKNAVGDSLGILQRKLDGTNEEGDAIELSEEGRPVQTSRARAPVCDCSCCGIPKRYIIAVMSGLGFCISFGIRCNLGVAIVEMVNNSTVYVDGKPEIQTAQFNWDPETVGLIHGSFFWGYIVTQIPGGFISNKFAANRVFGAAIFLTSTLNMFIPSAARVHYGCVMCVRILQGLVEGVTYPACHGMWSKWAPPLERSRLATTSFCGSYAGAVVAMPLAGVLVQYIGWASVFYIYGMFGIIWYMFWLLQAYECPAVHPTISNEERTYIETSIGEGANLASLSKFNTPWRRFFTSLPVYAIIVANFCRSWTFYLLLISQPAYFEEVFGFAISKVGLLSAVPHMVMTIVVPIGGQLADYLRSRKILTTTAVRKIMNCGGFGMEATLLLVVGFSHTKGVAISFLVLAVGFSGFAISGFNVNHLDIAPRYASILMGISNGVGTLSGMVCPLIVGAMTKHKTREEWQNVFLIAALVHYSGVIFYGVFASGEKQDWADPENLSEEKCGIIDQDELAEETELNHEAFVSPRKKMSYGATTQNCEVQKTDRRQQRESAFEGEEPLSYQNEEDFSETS
In short: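 Same vesicle uptake set-up (0.25 mM [3H]-L-glutamate, 2.0 mM ATP, 30 °C, 1.5 min, filtration/LSC, ATP-free background subtracted), with inhibitor at 250 µM added with substrate. Expressed as % of control uptake, mean ± SEM (n).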

[2] = target: T2, Vesicular glutamate transporter 3 (Rattus norvegicus, UniProt Q7TSF2); experiment: Evaluated for competitive inhibition against Vesicular glutamate transporter (VGLUT), and Ki value was reported.
T2 sequence (Q7TSF2 whole entry): T1 sequence (whole entry)

[3] = target: T2, Vesicular glutamate transporter 3; experiment: Compound was evaluated for competitive inhibition against Vesicular glutamate transporter (VGLUT), and Ki value was reported,.using Cheng-Prushoff equation
In short: (§1)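 Rat forebrain synaptic vesicles (male Sprague-Dawley, stored -80 °C). Vesicles (100-150 µg protein) preincubated 5 min at 30 °C. Ran 1.5 min, then filtration and LSC. Uptake without ATP subtracted. IC50 from dose-response; Ki by Cheng-Prusoff.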

[4] = target: T1, Vesicular glutamate transporter 3 (Rattus norvegicus); experiment: Inhibition of Vesicular glutamate transporter (VGLUT) by the ability to block the uptake of 250 uM of [3,4-3H]-L-glutamate into synaptic vesicles isolated from rat forebrain at a 20 fold excess (5 mM) of inhibitor; assay type: functional
In short: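 Inhibitor at 5 mM added with substrate. Quenched in ice-cold 150 mM KCl, filtered, counted by LSC. ATP-free uptake subtracted. Expressed as % of control uptake, mean ± SEM (n).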

[5] = target: T2, Vesicular glutamate transporter 3; experiment: Estimated inhibitory conc. against Vesicular glutamate transporter (VGLUT), using Cheng-Prushoff equation; in short: as §1
[6] = target: T2, Vesicular glutamate transporter 3; experiment: Inhibitory conc. against Vesicular glutamate transporter (VGLUT), derived from Lineweaver-Burke analysis
In short: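 Uptake into rat forebrain synaptic vesicles (ATP 2.0 mM, 30 °C, 1.5 min, [3H]-L-glutamate, filtration and LSC) run across both inhibitor and substrate concentrations. Ki from Lineweaver-Burk double reciprocal plots (1/V vs 1/[S]) and a replot of Km(app) against inhibitor concentration.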

[7] = target: T2, Vesicular glutamate transporter 3; experiment: Compound was evaluated for the inhibition of Vesicular glutamate transporter (VGLUT)

| Glutamate uptake remaining (% of control) [1] [%] | Glutamate uptake remaining (% of control) [4] [%] | Compound | also measured |
| --- | --- | --- | --- |
| 100 |  | O=C(O)c1cc(C(=O)O)c2ccc(O)cc2n1 |  |
|  |  | COc1cc(-c2ccc(/N=N/c3ccc4c(S(=O)(=O)O)cc(S(=O)(=O)O)c(N)c4c3O)c(OC)c2)ccc1/N=N/c1ccc2c(S(=O)(=O)O)cc(S(=O)(=O)O)c(N)c2c1O [CHICAGO SKY BLUE] | Ki [2]: 0.19 µM |
| 31 | 0 | O=C(O)c1cc(C(=O)O)c2cc(/N=N/c3ccccc3)ccc2n1 | Ki [3]: 288 µM |
| 100 |  | O=C(O)c1cc(C(=O)O)c2cccc(C(=O)O)c2n1 |  |
| 47 |  | O=C(O)c1cc(C(=O)O)c2cc(CCc3ccccc3)ccc2n1 | Ki [5]: 143 µM |
|  |  | O=C(O)c1cc(O)c2ccc(Cl)cc2n1 [7-CHLOROKYNURENIC ACID] | Ki [2]: 590 µM |
| 100 |  | O=C(O)c1cc(C(=O)O)c2c(I)cccc2n1 |  |
| 88 |  | O=C(O)c1cc(C(=O)O)c2cccc(-c3ccccc3)c2n1 |  |
|  |  | O=C(O)c1cc(C(=O)O)c2cc(OCCc3ccccc3)ccc2n1 | Ki [5]: 189 µM |
| 91 |  | O=C(O)c1cc(C(=O)O)c2ccc(-c3ccccc3)cc2n1 |  |
| 87 | 10 | O=C(O)c1cc(C(=O)O)c2cc(I)ccc2n1 |  |
| 73 | 1 | O=C(O)c1cc(C(=O)O)c2cc(Cl)ccc2n1 |  |
| 100 | 54 | O=C(O)c1cc(C(=O)O)c2c(F)cccc2n1 |  |
| 74 |  | O=C(O)c1cc(C(=O)O)c2cc(OCCCCCCO)ccc2n1 |  |
| 20 |  | O=C(O)c1cc(C(=O)O)c2cc(-c3ccc(-c4ccccc4)cc3)ccc2n1 | Ki [5]: 41 µM; Ki [6]: 95 µM |
| 50 | 1 | O=C(O)c1cc(C(=O)O)c2ccc(OCc3ccccc3)cc2n1 |  |
| 77 |  | O=C(O)c1cc(C(=O)O)c2cc(-c3ccccc3)ccc2n1 |  |
| 100 | 48 | COc1ccc2c(C(=O)O)cc(C(=O)O)nc2c1 |  |
| 64 |  | O=C(O)c1cc(C(=O)O)c2c(-c3cccc4ccccc34)cccc2n1 |  |
| 67 |  | O=C(O)c1cc(C(=O)O)c2cc(OC3CCCCC3)ccc2n1 |  |
| 51 |  | O=C(O)c1cc(C(=O)O)c2cc(/C=C/c3ccccc3)ccc2n1 | Ki [5]: 167 µM; Ki [6]: 129 µM |
| 100 | 15 | COc1cc(OC)c2c(C(=O)O)cc(C(=O)O)nc2c1 |  |
|  |  | N[C@]1(C(=O)O)CC[C@H](C(=O)O)C1 (relative stereo) | Ki [2]: 700 µM |
| 21 |  | O=C(O)c1cc(C(=O)O)c2cc(/C=C/c3cccc4ccccc34)ccc2n1 |  |
| 100 | 62 | COc1ccc(OC)c2c(C(=O)O)cc(C(=O)O)nc12 |  |
| 74 | 2 | O=C(O)c1cc(C(=O)O)c2cc(Br)ccc2n1 |  |
| 74 |  | O=C(O)c1cc(C(=O)O)c2cc(Oc3ccccc3)ccc2n1 |  |
| 100 | 40 | COc1cc(OC)c2nc(C(=O)O)cc(C(=O)O)c2c1 |  |

| Glutamate uptake remaining (% of control) [1] [%] | Glutamate uptake remaining (% of control) [4] [%] | Compound | also measured |
| --- | --- | --- | --- |
| 79 |  | CCCCCCOc1ccc2nc(C(=O)O)cc(C(=O)O)c2c1 |  |
|  |  | Cc1cc(-c2ccc(/N=N/c3ccc4c(S(=O)(=O)O)cc(S(=O)(=O)O)c(N)c4c3O)c(C)c2)ccc1/N=N/c1ccc2c(S(=O)(=O)O)cc(S(=O)(=O)O)c(N)c2c1O [EVANS BLUE] | Ki [2]: 0.04 µM |
| 100 |  | O=C(O)c1cc(C(=O)O)c2cc(OCCO)ccc2n1 |  |
| 100 | 38 | O=C(O)c1cc(C(=O)O)c2ccccc2n1 |  |
| 37 |  | O=C(O)c1cc(C(=O)O)c2cc(/C=C/c3ccc(-c4ccccc4)cc3)ccc2n1 | Ki [5]: 64 µM |
| 70 |  | O=C(O)c1cc(C(=O)O)c2cccc(-c3cccc4ccccc34)c2n1 |  |
| 100 | 24 | O=C(O)c1cc(C(=O)O)c2cc3c(cc2n1)OCO3 |  |
| 100 | 12 | O=C(O)c1cc(C(=O)O)c2cc3c(cc2n1)OCCO3 |  |
|  | 2 | O=C(O)c1cc(C(=O)O)c2cc(Br)cc(Br)c2n1 |  |
|  |  | O=C(O)c1cc(O)c2cccc(O)c2n1 [XANTHURENATE] | Ki [2]: 190 µM |
|  | 2 | O=C(O)c1cc(C(=O)O)c2ccc(Cl)c(Cl)c2n1 |  |
|  |  | C=C(C[C@H](N)C(=O)O)C(=O)O | Ki [2]: 3000 µM |
| 100 | 58 | COc1cc2nc(C(=O)O)cc(C(=O)O)c2cc1OC |  |
| 100 |  | O=C(O)c1cc(C(=O)O)c2cc(O)ccc2n1 |  |
| 100 | 11 | O=C(O)c1cc(C(=O)O)c2c(Br)cccc2n1 |  |
| 97 |  | CCOc1ccc2nc(C(=O)O)cc(C(=O)O)c2c1 |  |
| 100 | 39 | O=C(O)c1cc(C(=O)O)c2cccc(F)c2n1 |  |
| 90 | 20 | COc1cccc2c(C(=O)O)cc(C(=O)O)nc12 |  |
| 29 |  | O=C(O)c1cc(C(=O)O)c2ccc(CCc3ccccc3)cc2n1 |  |
| 100 |  | O=C(O)c1cc(C(=O)O)c2c(-c3ccccc3)cccc2n1 |  |
|  |  | O=C(O)c1cc(=O)c2ccccc2[nH]1 [TRANSTORINE] | Ki [7]: 1.3 mM |
| 100 | 51 | COc1ccc2nc(C(=O)O)cc(C(=O)O)c2c1 |  |
| 73 | 2 | O=C(O)c1cc(C(=O)O)c2cccc(O)c2n1 | Ki [5]: 286 µM |
| 85 | 3 | O=C(O)c1cc(C(=O)O)c2cc(OCc3ccccc3)ccc2n1 | Ki [5]: 368 µM |
| 53 |  | O=C(O)c1cc(C(=O)O)c2cc(-c3cccc4ccccc34)ccc2n1 |  |
| 100 | 7 | O=C(O)c1cc(C(=O)O)c2cccc(Br)c2n1 |  |
| 27 |  | O=C(O)c1cc(C(=O)O)c2c(/C=C/c3ccccc3)cccc2n1 |  |
